Measurements as given in ChEMBL document CHEMBL3797186, “Single Residue Substitutions That Confer Voltage-Gated Sodium Ion Channel Subtype Selectivity in the NaV1.7 Inhibitory Peptide GpTx-1” (J Med Chem, 2016).
Positions of bridges follow the written chain, without caps; N, C: chain ends. Non-standard residues stand in square brackets, D forms with d. Residues, ends and D or L forms follow the SMILES beside them. 1Nal = N[C@@H](Cc1cccc2ccccc12)C(=O)O

How the values were obtained:
[1] = target: Sodium channel protein type 9 subunit alpha (Homo sapiens, UniProt Q15858); test: Inhibition of human Nav1.7 expressed in HEK293 cells assessed as inward peak current by ion-works quattro patch clamp electrophysiology method; format: cell-based
Chain of Sodium channel protein type 9 subunit alpha (Q15858 whole entry): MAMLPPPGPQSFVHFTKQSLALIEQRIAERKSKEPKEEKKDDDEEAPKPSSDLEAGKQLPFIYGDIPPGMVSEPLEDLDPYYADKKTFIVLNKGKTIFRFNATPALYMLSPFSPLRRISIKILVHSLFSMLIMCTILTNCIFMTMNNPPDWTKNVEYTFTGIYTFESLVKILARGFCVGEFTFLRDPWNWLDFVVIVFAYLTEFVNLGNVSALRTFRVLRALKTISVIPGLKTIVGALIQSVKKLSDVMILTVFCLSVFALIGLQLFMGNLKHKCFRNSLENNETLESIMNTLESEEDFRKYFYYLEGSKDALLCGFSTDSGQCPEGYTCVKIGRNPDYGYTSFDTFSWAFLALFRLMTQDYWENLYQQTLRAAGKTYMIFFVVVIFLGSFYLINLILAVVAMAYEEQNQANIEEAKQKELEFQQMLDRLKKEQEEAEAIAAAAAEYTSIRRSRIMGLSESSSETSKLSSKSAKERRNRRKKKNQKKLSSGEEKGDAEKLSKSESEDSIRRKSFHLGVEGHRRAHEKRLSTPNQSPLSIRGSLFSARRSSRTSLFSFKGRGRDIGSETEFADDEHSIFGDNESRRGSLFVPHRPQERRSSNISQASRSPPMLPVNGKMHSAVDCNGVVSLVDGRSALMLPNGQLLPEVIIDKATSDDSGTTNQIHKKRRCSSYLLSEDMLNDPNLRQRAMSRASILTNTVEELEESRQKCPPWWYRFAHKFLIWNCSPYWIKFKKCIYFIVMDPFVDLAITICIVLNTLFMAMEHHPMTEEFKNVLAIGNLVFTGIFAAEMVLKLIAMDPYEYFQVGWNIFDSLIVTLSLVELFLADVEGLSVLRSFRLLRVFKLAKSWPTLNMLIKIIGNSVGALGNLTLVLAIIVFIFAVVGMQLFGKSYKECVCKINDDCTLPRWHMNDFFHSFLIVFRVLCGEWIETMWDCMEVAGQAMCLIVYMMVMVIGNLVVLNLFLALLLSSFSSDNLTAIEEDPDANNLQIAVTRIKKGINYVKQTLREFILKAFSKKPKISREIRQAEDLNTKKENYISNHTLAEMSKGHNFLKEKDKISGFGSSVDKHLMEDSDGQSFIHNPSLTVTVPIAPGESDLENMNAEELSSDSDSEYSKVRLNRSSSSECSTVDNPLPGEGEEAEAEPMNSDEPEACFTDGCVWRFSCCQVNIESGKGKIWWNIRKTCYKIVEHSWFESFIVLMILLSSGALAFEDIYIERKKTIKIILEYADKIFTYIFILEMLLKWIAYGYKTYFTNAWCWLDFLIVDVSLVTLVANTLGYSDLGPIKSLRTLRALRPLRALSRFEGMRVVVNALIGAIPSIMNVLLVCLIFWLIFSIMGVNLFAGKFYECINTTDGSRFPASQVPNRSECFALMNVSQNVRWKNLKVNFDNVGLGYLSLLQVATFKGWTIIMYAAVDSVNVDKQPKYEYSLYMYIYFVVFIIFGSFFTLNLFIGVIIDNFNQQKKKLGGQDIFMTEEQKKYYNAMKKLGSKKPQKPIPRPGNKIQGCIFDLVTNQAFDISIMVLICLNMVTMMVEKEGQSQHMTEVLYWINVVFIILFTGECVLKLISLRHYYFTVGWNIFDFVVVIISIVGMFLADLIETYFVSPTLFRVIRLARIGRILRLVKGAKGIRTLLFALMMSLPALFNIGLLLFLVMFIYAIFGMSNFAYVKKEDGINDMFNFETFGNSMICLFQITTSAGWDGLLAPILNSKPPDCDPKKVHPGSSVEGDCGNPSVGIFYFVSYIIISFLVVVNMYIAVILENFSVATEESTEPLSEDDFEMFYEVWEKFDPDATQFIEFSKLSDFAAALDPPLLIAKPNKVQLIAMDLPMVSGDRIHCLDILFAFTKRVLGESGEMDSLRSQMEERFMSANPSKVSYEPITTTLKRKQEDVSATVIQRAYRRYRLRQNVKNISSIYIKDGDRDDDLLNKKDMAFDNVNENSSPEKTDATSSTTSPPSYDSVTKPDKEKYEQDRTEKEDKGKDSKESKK

[2] = target: Sodium channel protein type 5 subunit alpha (Homo sapiens, UniProt Q14524); test: Inhibition of human Nav1.5 expressed in HEK293 cells assessed as inward peak current by ion-works quattro patch clamp electrophysiology method; format: cell-based
Chain of Sodium channel protein type 5 subunit alpha (Q14524 whole entry): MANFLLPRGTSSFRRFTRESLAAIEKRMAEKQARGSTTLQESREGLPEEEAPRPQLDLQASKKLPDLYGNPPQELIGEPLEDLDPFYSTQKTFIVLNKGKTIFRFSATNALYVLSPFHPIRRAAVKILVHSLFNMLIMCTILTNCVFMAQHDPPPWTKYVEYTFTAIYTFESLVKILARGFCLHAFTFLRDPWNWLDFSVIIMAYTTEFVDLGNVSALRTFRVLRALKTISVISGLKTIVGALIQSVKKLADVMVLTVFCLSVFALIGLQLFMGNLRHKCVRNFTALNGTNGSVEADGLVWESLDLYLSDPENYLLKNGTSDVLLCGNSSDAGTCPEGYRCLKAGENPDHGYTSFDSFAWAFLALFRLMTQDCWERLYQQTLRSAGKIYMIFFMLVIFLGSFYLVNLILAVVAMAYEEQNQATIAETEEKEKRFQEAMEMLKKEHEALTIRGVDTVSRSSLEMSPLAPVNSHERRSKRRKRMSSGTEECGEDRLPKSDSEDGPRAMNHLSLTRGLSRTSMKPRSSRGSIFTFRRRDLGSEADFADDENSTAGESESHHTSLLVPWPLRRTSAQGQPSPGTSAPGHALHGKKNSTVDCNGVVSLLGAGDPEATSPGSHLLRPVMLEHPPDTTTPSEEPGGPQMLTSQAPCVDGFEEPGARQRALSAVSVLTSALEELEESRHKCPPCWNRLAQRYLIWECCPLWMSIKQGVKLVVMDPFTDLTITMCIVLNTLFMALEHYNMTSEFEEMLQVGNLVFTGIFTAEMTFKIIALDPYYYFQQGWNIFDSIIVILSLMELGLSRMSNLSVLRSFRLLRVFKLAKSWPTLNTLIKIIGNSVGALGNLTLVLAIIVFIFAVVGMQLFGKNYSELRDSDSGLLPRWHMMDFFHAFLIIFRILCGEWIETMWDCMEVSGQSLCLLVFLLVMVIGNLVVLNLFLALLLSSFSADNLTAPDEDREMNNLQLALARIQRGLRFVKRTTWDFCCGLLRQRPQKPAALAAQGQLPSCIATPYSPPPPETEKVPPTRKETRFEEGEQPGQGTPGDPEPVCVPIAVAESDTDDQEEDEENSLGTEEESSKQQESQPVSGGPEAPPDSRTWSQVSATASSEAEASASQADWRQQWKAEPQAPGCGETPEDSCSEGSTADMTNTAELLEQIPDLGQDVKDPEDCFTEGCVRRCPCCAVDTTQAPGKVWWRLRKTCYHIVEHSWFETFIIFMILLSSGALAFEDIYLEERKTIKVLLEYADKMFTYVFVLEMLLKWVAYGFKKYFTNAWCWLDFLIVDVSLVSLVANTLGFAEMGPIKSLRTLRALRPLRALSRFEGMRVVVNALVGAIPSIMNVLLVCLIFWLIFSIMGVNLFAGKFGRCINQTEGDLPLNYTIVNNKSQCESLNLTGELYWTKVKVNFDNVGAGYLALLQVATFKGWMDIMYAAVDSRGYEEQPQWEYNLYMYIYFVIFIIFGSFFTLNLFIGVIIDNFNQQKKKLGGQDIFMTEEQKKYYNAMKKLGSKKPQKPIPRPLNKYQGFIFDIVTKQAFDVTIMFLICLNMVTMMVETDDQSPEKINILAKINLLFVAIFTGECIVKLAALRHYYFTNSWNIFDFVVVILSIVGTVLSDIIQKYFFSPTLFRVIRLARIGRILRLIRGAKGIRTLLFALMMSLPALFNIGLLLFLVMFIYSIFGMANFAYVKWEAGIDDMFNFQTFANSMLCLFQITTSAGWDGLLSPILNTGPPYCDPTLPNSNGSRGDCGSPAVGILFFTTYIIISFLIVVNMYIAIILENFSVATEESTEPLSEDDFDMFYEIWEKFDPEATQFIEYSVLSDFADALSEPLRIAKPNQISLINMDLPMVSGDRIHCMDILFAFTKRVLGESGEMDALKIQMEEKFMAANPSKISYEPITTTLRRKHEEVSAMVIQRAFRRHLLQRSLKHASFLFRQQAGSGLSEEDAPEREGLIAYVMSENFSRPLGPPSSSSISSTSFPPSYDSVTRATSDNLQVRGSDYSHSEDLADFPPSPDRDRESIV
Summary of the method: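 Stable HEK293 line expressing human NaV1.5, recorded by population patch clamp on the IonWorks Quattro.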

Row | Compound | IC50 [1] | IC50 [2]
1 | CC[C@H](C)[C@@H]1NC(=O)[C@@H]2CSSC[C@@H]3NC(=O)[C@H](C(C)C)NC(=O)[C@H](CC(C)C)NC(=O)[C@H](CC(N)=O)NC(=O)[C@@H]4CCCN4C(=O)[C@H](CCCNC(=N)N)NC(=O)[C@H](CSSC[C@H](NC(=O)[C@@H](N)CC(=O)O)C(=O)N[C@@H](CC(C)C)C(=O)NCC(=O)N[C@@H](Cc4ccccc4)C(=O)N[C@@H](CCSC)C(=O)N[C@@H](CCCNC(=N)N)C(=O)N[C@@H](CCCCN)C(=O)N2)NC(=O)[C@H](CSSC[C@@H](C(=O)N[C@@H](CCCCN)C(=O)N[C@@H](Cc2ccc(O)cc2)C(=O)N[C@H](C(=O)N[C@@H](CCC(=O)O)C(N)=O)C(C)C)NC(=O)[C@H](Cc2c[nH]c4ccccc24)NC(=O)[C@H](CCCCN)NC(=O)[C@H](Cc2cnc[nH]2)NC(=O)[C@H]([C@@H](C)O)NC(=O)[C@H](CCCNC(=N)N)NC(=O)[C@H](CO)NC3=O)NC(=O)[C@H](CCCCN)NC(=O)[C@H](CC(=O)O)NC(=O)[C@H](CC(N)=O)NC(=O)[C@H](CC(=O)O)NC(=O)[C@@H]2CCCN2C1=O (H-DCLGFMRKCIPDNDKCCRPNLVCSRTHKWCKYVE-NH2; disulfide 2-17, 9-23, 16-30) | > 5000 nM | > 5 µM
2 | CC[C@H](C)[C@@H]1NC(=O)[C@@H]2CSSC[C@@H]3NC(=O)[C@H](C(C)C)NC(=O)[C@H](CC(C)C)NC(=O)[C@H](CC(N)=O)NC(=O)[C@@H]4CCCN4C(=O)[C@H](CCCNC(=N)N)NC(=O)[C@H](CSSC[C@H](NC(=O)[C@@H](N)CC(=O)O)C(=O)N[C@@H](CC(C)C)C(=O)NCC(=O)N[C@@H](Cc4ccccc4)C(=O)N[C@@H](CCSC)C(=O)N[C@@H](CCCNC(=N)N)C(=O)N[C@@H](CCCCN)C(=O)N2)NC(=O)[C@H](CSSC[C@@H](C(=O)N[C@@H](CCCCN)C(=O)N[C@@H](Cc2ccc(O)cc2)C(=O)N[C@H](C(=O)N[C@@H](Cc2ccccc2)C(N)=O)C(C)C)NC(=O)[C@H](Cc2c[nH]c4ccccc24)NC(=O)[C@H](CCCCN)NC(=O)[C@H](Cc2cnc[nH]2)NC(=O)[C@H](CCCNC(=N)N)NC(=O)[C@H](CCCNC(=N)N)NC(=O)[C@H](CO)NC3=O)NC(=O)[C@H](CCCCN)NC(=O)[C@H](CC(=O)O)NC(=O)[C@H](CC(N)=O)NC(=O)[C@H](CC(=O)O)NC(=O)[C@@H]2CCCN2C1=O (H-DCLGFMRKCIPDNDKCCRPNLVCSRRHKWCKYVF-NH2; disulfide 2-17, 9-23, 16-30) | 40 nM | 3.5 µM
3 | CC[C@H](C)[C@@H]1NC(=O)[C@@H]2CSSC[C@@H]3NC(=O)[C@H](C(C)C)NC(=O)[C@H](CC(C)C)NC(=O)[C@H](CC(N)=O)NC(=O)[C@@H]4CCCN4C(=O)[C@H](CCCNC(=N)N)NC(=O)[C@H](CSSC[C@H](NC(=O)[C@H](CC(=O)O)NC(=O)[C@@H](N)CCCCN)C(=O)N[C@@H](CC(C)C)C(=O)NCC(=O)N[C@@H](Cc4ccccc4)C(=O)N[C@@H](CCSC)C(=O)N[C@@H](CCCNC(=N)N)C(=O)N[C@@H](CCCCN)C(=O)N2)NC(=O)[C@H](CSSC[C@@H](C(=O)N[C@@H](CCCCN)C(=O)N[C@@H](Cc2ccc(O)cc2)C(=O)N[C@H](C(=O)N[C@@H](Cc2ccccc2)C(N)=O)C(C)C)NC(=O)[C@H](Cc2c[nH]c4ccccc24)NC(=O)[C@H](CCCCN)NC(=O)[C@H](Cc2cnc[nH]2)NC(=O)[C@H]([C@@H](C)O)NC(=O)[C@H](CCCNC(=N)N)NC(=O)[C@H](CO)NC3=O)NC(=O)[C@H](CCCCN)NC(=O)[C@H](CC(=O)O)NC(=O)[C@H](CC(N)=O)NC(=O)[C@H](CC(=O)O)NC(=O)[C@@H]2CCCN2C1=O | 120 nM | > 5 µM
4 | CC[C@H](C)[C@@H]1NC(=O)[C@@H]2CSSC[C@@H]3NC(=O)[C@H](C(C)C)NC(=O)[C@H](CC(C)C)NC(=O)[C@H](CC(N)=O)NC(=O)[C@@H]4CCCN4C(=O)[C@H](CCCNC(=N)N)NC(=O)[C@H](CSSC[C@H](NC(=O)[C@@H](N)CC(=O)O)C(=O)N[C@@H](CC(C)C)C(=O)NCC(=O)N[C@@H](Cc4ccccc4)C(=O)N[C@@H](CCSC)C(=O)N[C@@H](CCCNC(=N)N)C(=O)N[C@@H](CCCCN)C(=O)N2)NC(=O)[C@H](CSSC[C@@H](C(=O)N[C@@H](CCCCN)C(=O)N[C@@H](Cc2ccc(O)cc2)C(=O)N[C@H](C(=O)N[C@@H](Cc2ccccc2)C(N)=O)C(C)C)NC(=O)[C@H](Cc2c[nH]c4ccccc24)NC(=O)[C@H](CCCCN)NC(=O)[C@H](CCC(=O)O)NC(=O)[C@H]([C@@H](C)O)NC(=O)[C@H](CCCNC(=N)N)NC(=O)[C@H](CO)NC3=O)NC(=O)[C@H](CCCCN)NC(=O)[C@H](CC(=O)O)NC(=O)[C@H](CC(N)=O)NC(=O)[C@H](CC(=O)O)NC(=O)[C@@H]2CCCN2C1=O (H-DCLGFMRKCIPDNDKCCRPNLVCSRTEKWCKYVF-NH2; disulfide 2-17, 9-23, 16-30) | > 5000 nM | > 5 µM
5 | CC[C@H](C)[C@@H]1NC(=O)[C@@H]2CSSC[C@@H]3NC(=O)[C@H](C(C)C)NC(=O)[C@H](Cc4cccc5ccccc45)NC(=O)[C@H](CC(N)=O)NC(=O)[C@@H]4CCCN4C(=O)[C@H](CCCNC(=N)N)NC(=O)[C@H](CSSC[C@H](NC(=O)[C@@H](N)CC(=O)O)C(=O)N[C@@H](CC(C)C)C(=O)NCC(=O)N[C@@H](Cc4ccccc4)C(=O)N[C@@H](CCSC)C(=O)N[C@@H](CCCNC(=N)N)C(=O)N[C@@H](CCCCN)C(=O)N2)NC(=O)[C@H](CSSC[C@@H](C(=O)N[C@@H](CCCCN)C(=O)N[C@@H](Cc2ccc(O)cc2)C(=O)N[C@H](C(=O)N[C@@H](Cc2ccccc2)C(N)=O)C(C)C)NC(=O)[C@H](Cc2c[nH]c4ccccc24)NC(=O)[C@H](CCCCN)NC(=O)[C@H](Cc2c[nH]cn2)NC(=O)[C@H]([C@@H](C)O)NC(=O)[C@H](CCCNC(=N)N)NC(=O)[C@H](CO)NC3=O)NC(=O)[C@H](CCCCN)NC(=O)[C@H](CC(=O)O)NC(=O)[C@H](CC(N)=O)NC(=O)[C@H](CC(=O)O)NC(=O)[C@@H]2CCCN2C1=O (H-DCLGFMRKCIPDNDKCCRPN[1Nal]VCSRTHKWCKYVF-NH2; disulfide 2-17, 9-23, 16-30) | 90 nM | > 5 µM
6 | CC[C@H](C)[C@@H]1NC(=O)[C@@H]2CSSC[C@@H]3NC(=O)[C@H](C(C)C)NC(=O)[C@H](CC(C)C)NC(=O)[C@H](CCC(=O)O)NC(=O)[C@@H]4CCCN4C(=O)[C@H](CCCNC(=N)N)NC(=O)[C@H](CSSC[C@H](NC(=O)[C@@H](N)CC(=O)O)C(=O)N[C@@H](CC(C)C)C(=O)NCC(=O)N[C@@H](Cc4ccccc4)C(=O)N[C@@H](CCSC)C(=O)N[C@@H](CCCNC(=N)N)C(=O)N[C@@H](CCCCN)C(=O)N2)NC(=O)[C@H](CSSC[C@@H](C(=O)N[C@@H](CCCCN)C(=O)N[C@@H](Cc2ccc(O)cc2)C(=O)N[C@H](C(=O)N[C@@H](Cc2ccccc2)C(N)=O)C(C)C)NC(=O)[C@H](Cc2c[nH]c4ccccc24)NC(=O)[C@H](CCCCN)NC(=O)[C@H](Cc2cnc[nH]2)NC(=O)[C@H]([C@@H](C)O)NC(=O)[C@H](CCCNC(=N)N)NC(=O)[C@H](CO)NC3=O)NC(=O)[C@H](CCCCN)NC(=O)[C@H](CC(=O)O)NC(=O)[C@H](CC(N)=O)NC(=O)[C@H](CC(=O)O)NC(=O)[C@@H]2CCCN2C1=O (H-DCLGFMRKCIPDNDKCCRPELVCSRTHKWCKYVF-NH2; disulfide 2-17, 9-23, 16-30) | 1400 nM | > 5 µM
